Compound activity as filed in PubChem BioAssay.
Sampled rows, rich in hits. Any-hit rate of the full collection: about 4%.
hiPSC survival: enhancers of single-cell hiPSC survival, primary screen, ATPlite luminescence; 100% = ROCK inhibitor wells, 0% = DMSO; survival enhancement, % at 20 µM; 360,000 tested, 0.044% active; in the data active = survival enhancement above about 18%;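 note: cells exposed to compounds for 16 hours before the ATP read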
FAS TE block: FAS thioesterase domain inhibitors, primary screen, biochemical, fluorescence intensity, uHTS. recombinant FAS-TE, OMFH fluorogenic substrate, fluorescence endpoint. inhibition, % at 15 µM. 360,000 tested, 0.67% active. Fatty acid synthase (Homo sapiens), P49327;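 active = compounds whose normalised, plate-corrected inhibition of enzyme fluorescence in the single-dose primary screen is 50% or more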
Cardio protect: cardioprotection against H2O2-induced cell death, primary screen, uHTS, H9c2 cells, ATPLite luminescence; 360,000 tested, 0.63% active; H9c2 cardiomyocytes, H2O2 injury protection, 2 h; protection from H2O2 cell death, % at 20 µM;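 active = compounds giving at least 50% protection of heart cells from peroxide-induced death in the single-dose screen, raw or plate-pattern-corrected value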
SENP1 inh: human SENP1 catalytic domain inhibitors, primary screen, biochemical, FRET, uHTS; recombinant SENP1 catalytic domain, CyPet-SUMO1-YPet FRET cleavage; Sentrin-specific protease 1 (Homo sapiens), Q9P0U3; inhibition, % at 10 µM; 360,000 tested, 0.21% active; AID 624204, 2012;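 active = inhibition at least 30% at 10 µM, raw YFP signal under a set limit, fluorescence ratio 0.5 to 1.5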
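Assay system – human recombinant His6-tagged SENP1 catalytic domain enzyme · Input – SENP1 enzyme, 20 pM final · Buffer or medium – Tris pH 8 buffer plus EDTA, NaCl, BME, BSA, NP40, catalase · Schedule – 50 min reaction at room temperature · Technique – FRET read of cyan and yellow fluorescence · Control set – no-enzyme wells low, DMSO-plus-enzyme wells high control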
GRIN3A LBD mod: binders of NR3A ligand-binding domain, primary screen, biophysical, differential scanning fluorimetry, uHTS. NR3A LBD differential scanning fluorimetry, Tm shift; 0% = protein alone, 100% = glycine-bound protein. Tm shift relative to glycine control, % at 25 µM. 340,000 tested, 2.5% active. AID 1259313, 2017;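 active = melting temperature shift of at least 10% of the positive control shift, at one fixed dose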
Arr AP2 block: inhibitors of beta-arrestin/AP2 binding, primary screen, biochemical, GPCR trafficking, flow cytometry; 340,000 tested, 0.31% active; FITC-arrestin peptide / GST-AP2 beads; AP2 beta2 appendage carries R879A mutation; beta-arrestin 1 C-terminal peptide binding to AP2 beta2-adaptin appendage (human); AID 504490, 2011; inhibition, % at 10 µM;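 active = inhibition above a set limit, near 3 SD of compounds lacking own fluorescence, cut at about 54% in these data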
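Material – AP2 appendage R879A on GSH beads · Buffer or medium – PBS with 0.05% Tween 20 and 0.1% BSA · Probe or stimulus – fluorescein-tagged arrestin peptide at 50 nM final · Incubation – compound with beads 12 min RT, then probe 1 h RT · Detection – high-throughput flow cytometry of beads, ex 488, em 535 nm · Evaluation – percent response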
Hits are given with their value; - = inactive; . = no result given.

SMILES | hiPSC survival | FAS TE block | Cardio protect | SENP1 inh | GRIN3A LBD mod | Arr AP2 block
Cc1ccc([N+](=O)[O-])cc1N(CC(=O)Nc1ccc(S(=O)(=O)Nc2cccc(C(F)(F)F)c2)cc1)S(C)(=O)=O | - | - | - | - | 12 | -
CCOC1=C2[C@@H](CN(S(=O)(=O)c3ccc(C)cc3)[C@H]2c2ccccc2Cl)[C@H]2C(=O)N(Cc3ccccc3)C(=O)[C@H]2C1 | - | - | - | - | . | .
NC(=O)C1CCN(C(=O)CCC(=O)c2cccs2)CC1 | - | - | - | - | - | -
COc1cccc(C(=O)Nc2ccc(NC(=O)c3ccco3)nc2)c1 | - | - | - | - | - | -
CCn1c2ccccc2c2cc(NC(=O)COC(=O)c3ccc(O)cc3)ccc21 | - | - | - | - | 14.8 | -
Cc1ccc(NC(=O)Nc2nc3ccc(S(C)(=O)=O)cc3s2)cc1 | - | - | - | - | 28 | -
O=C(CSc1nc(-c2ccc(Cl)cc2)cs1)Nc1cccc([N+](=O)[O-])c1 | - | - | - | - | 27 | -
CCN(CC)c1ccc(C=C2C(=O)OC(C)(C(C)(C)C)OC2=O)cc1 (configuration not stated) | - | - | - | - | - | -
COc1ccc(C(=O)Nc2cccc(NC(C)=O)c2)cc1 | - | - | - | - | . | .
N#CC1CC(c2ccccc2)Nc2cc(Cl)ccc2N1 (configuration not stated) | - | - | - | - | 14 | -
Cn1nc(C(=O)Nc2nc(-c3ccccn3)cs2)c2ccccc2c1=O | - | - | 55 | - | - | -
NC(c1csc(Nc2ccccn2)n1)C1CCCCC1 (configuration not stated) | - | - | - | - | . | .
Cc1c(Cl)c([N+](=O)[O-])nn1CCCC(=O)Nc1cccnc1 | - | - | - | - | - | -
O=C1c2ccccc2C(c2nnnn2Cc2ccccc2)N1CCCN1CCOCC1 (configuration not stated) | - | - | . | - | . | .
Cc1cc(NS(=O)(=O)c2ccc(NC(=O)Nc3cccc(C(F)(F)F)c3)cc2)no1 | - | - | - | - | 22 | -
COc1ccc(C(=O)/C=C/Nc2cccc(O)c2)cc1 | - | - | - | - | 18.8 | -
O=C(N/N=C/c1ccc(OCc2ccccc2)cc1)c1ccco1 | - | - | - | - | 13 | -
COc1cc(C(=O)N/N=C(\c2ccccc2)c2ccccn2)cc(OC)c1OC | - | - | 78 | - | - | -
CCC(=O)Nc1cc(Cl)ccc1C(=O)O | - | - | - | - | - | -
COC(=O)c1cc(NS(=O)(=O)c2ccc(N3CCC(C)CC3)c([N+](=O)[O-])c2)cc(C(=O)OC)c1 | - | - | - | - | 18 | -
O=C(NC1CCCC1)C(c1ccccc1)n1c(-c2ccc3c(c2)CCO3)nc2ccccc21 (configuration not stated) | . | . | . | - | . | .
CSc1ccc(Cl)c(C(=O)OCC(=O)NC2CC2)c1 | - | - | - | - | 12 | -
COCCc1ccc(OC2(C)CCN(Cc3ccc(OC)c4ccccc34)C2)cc1 (configuration not stated) | - | - | - | - | . | .
COc1ccc(C(C#N)CC(=O)c2ccc(OCc3ccccc3)c(OC)c2)cc1OC (configuration not stated) | - | - | - | - | . | .
CC1(C(=O)NS(=O)(=O)C2CC2)CCN(C(=O)c2cccc(Cl)c2)C1 (configuration not stated) | - | - | - | - | . | .
O=C(Nc1ccc(Br)cc1)NC1CCCCCCC1 | - | - | - | - | 11 | -
